Test results as given in ChEMBL document CHEMBL1177857, “Functionalized aurones as inducers of NAD(P)H:quinone oxidoreductase 1 that activate AhR/XRE and Nrf2/ARE signaling pathways: synthesis, evaluation and SAR” (Eur J Med Chem, 2010).

Experiments:
[1] = Cytotoxicity against mouse Hepa-1c1c7 cells assessed as cell survival at 5 uM after 48 hrs by MTT assay; format: cell-based; settings: read-out: Activity
Outline: (§1)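 MTT (0.5 mg/ml) added for 3 h at 37 °C, formazan dissolved in DMSO and read at 590 nm. Survival (%) = (A treated − A blank)/(A untreated − A blank) × 100.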

[2] = Induction of NQO1 activity in mouse Hepa-1c1c7 cells at 25 uM after 48 hrs relative to control
[3] = Induction of NQO1 activity in mouse Hepa-1c1c7 cells at 5 uM after 48 hrs relative to control
[4] = Cytotoxicity against mouse Hepa-1c1c7 cells assessed as cell survival at 25 uM after 48 hrs by MTT assay; format: cell-based; settings: read-out: Activity; outline: as §1

| fold change (FC) [2] | fold change (FC) [3] | SMILES | viability at 48 h, 5 µM [1] | viability at 48 h, 25 µM [4] |
| --- | --- | --- | --- | --- |
| 1.71 | 1.33 | O=C1/C(=C/c2ccccc2Cl)Oc2ccc(O)cc21 | 98% | 94% |
|  | 1.46 | COc1cc(OC)c2c(c1)OC(Cc1ccccc1)C2=O (stereo unspecified) | 95% |  |
| 1.52 | 1.48 | COc1ccccc1/C=C1\Oc2cc(O)cc(O)c2C1=O | 103% | 100% |
| 1.31 | 1.15 | N#Cc1ccc(/C=C2\Oc3cc(O)ccc3C2=O)cc1 | 94% | 90% |
| 1.44 | 1.01 | COc1ccccc1/C=C1\C(=O)Oc2ccc(O)cc21 | 92% | 110% |
| 1.58 | 1.6 | O=C1/C(=C/c2cccc(O)c2)Oc2cc(O)cc(O)c21 | 111% | 106% |
| 1.5 | 1.79 | COc1cc(OC)c2c(c1)O/C(=C\c1cnc3ccccc3c1)C2=O | 93% | 97% |
| 1.17 | 1 | COc1ccc(/C=C2\Oc3ccc(O)cc3C2=O)cc1 |  |  |
| 1.71 | 1.45 | O=C1/C(=C/c2cccc(Cl)c2)Oc2cc(O)cc(O)c21 | 96% | 86% |
| 0.96 | 1.16 | COc1cc(OC)c2c(c1)O/C(=C\c1ccc(N(C)C)cc1)C2=O | 101% | 98% |
| 1.4 | 1.03 | COc1cc(OC)c2c(c1)O/C(=C\c1ccc(O)cc1O)C2=O | 51% |  |
| 1.6 | 1.61 | COc1cc(OC)c2c(c1)O/C(=C\c1ccc([N+](=O)[O-])cc1)C2=O | 88% | 88% |
| 1.42 | 1.79 | COc1cc(OC)c2c(c1)O/C(=C\c1ccccc1C)C2=O | 91% | 87% |
| 1.1 | 1.49 | COc1cc(OC)c2c(c1)OC(=O)/C2=C\c1ccccc1O | 121% | 89% |
| 1.59 | 0.91 | COc1cccc(/C=C2\Oc3cc(OC)cc(OC)c3C2=O)c1 | 100% | 103% |
| 1.71 | 1.35 | COc1ccc(/C=C2\C(=O)Oc3ccc(O)cc32)cc1 | 110% | 118% |
| 1.18 | 1.19 | COc1cccc(/C=C2\Oc3ccc(O)cc3C2=O)c1 | 104% | 110% |
| 1.3 | 1.02 | O=C1/C(=C/c2ccccc2Cl)Oc2cc(O)ccc21 | 120% | 117% |
| 1.6 | 1.3 | O=C1Oc2ccc(O)cc2/C1=C/c1ccc(O)cc1 | 111% | 101% |
| 1.17 | 0.92 | O=C1/C(=C/c2ccccc2Cl)Oc2ccccc21 | 111% | 98% |
| 1.49 | 1.38 | Cc1ccc(/C=C2\Oc3cc(O)cc(O)c3C2=O)cc1 | 103% | 95% |
| 1.7 | 1.59 | O=C1/C(=C/c2ccc(Cl)cc2)Oc2cc(O)cc(O)c21 | 93% | 96% |

| fold change (FC) [2] | fold change (FC) [3] | SMILES | viability at 48 h, 5 µM [1] | viability at 48 h, 25 µM [4] |
| --- | --- | --- | --- | --- |
| 1.36 | 1.14 | Cc1ccc(/C=C2\Oc3ccc(O)cc3C2=O)cc1 |  |  |
| 1.3 | 1.39 | O=C1/C(=C/c2ccccc2)Oc2cc(O)cc(O)c21 | 110% | 100% |
| 1.23 | 1.2 | O=C1Oc2ccc(O)cc2/C1=C/c1ccc(F)cc1 | 101% | 121% |
| 1.9 | 1.8 | COc1cc(OC)c2c(c1)O/C(=C\c1cccnc1)C2=O | 94% | 98% |
| 1.6 | 1.47 | COc1cc(/C=C2\Oc3cc(O)cc(O)c3C2=O)cc(OC)c1OC | 99% | 94% |
|  |  | O=C1/C(=C/c2ccc(O)cc2)Oc2cc(O)ccc21 | 100% | 98% |
| 1.5 | 1.19 | COc1ccc(/C=C2\Oc3cc(O)ccc3C2=O)cc1 | 91% | 95% |
| 1.3 | 1.02 | O=C1Oc2ccc(O)cc2/C1=C/c1ccccc1Cl | 93% | 87% |
| 1.25 | 1.3 | N#Cc1ccc(/C=C2\Oc3ccc(O)cc3C2=O)cc1 |  |  |
| 1.34 | 1.05 | O=C1Oc2ccc(O)cc2/C1=C/c1ccccc1F | 102% | 114% |
| 1.9 | 1.42 | COc1cc(OC)c2c(c1)OC(=O)/C2=C\c1ccc(Cl)cc1 | 115% | 110% |
| 0.91 | 1.06 | COc1ccc(/C=C2\Oc3cc(OC)cc(OC)c3C2=O)cc1 [4,4',6-TRIMETHOXY-AURONE] | 93% | 87% |
| 1.29 | 1.18 | COc1cc(OC)c2c(c1)O/C(=C\c1ccc(O)cc1)C2=O | 94% | 89% |
| 1.34 | 1.34 | COc1cc(OC)c2c(c1)O/C(=C\c1ccc(C)cc1)C2=O | 89% | 93% |
| 1.01 | 1.22 | COc1cccc(/C=C2\Oc3cc(O)ccc3C2=O)c1 | 85% | 84% |
| 1.32 | 1.14 | O=C1Oc2ccc(O)cc2/C1=C/c1cccc(F)c1 | 127% | 120% |
| 0.83 | 1.08 | COc1cc(OC)c2c(c1)O/C(=C\c1ccc(C(F)(F)F)cc1)C2=O | 90% | 93% |
|  | 2.13 | COc1cc(OC)c2c(c1)O/C(=C\c1ccc(Cl)cc1)C2=O | 93% |  |
| 1.35 | 1.14 | N#Cc1ccc(/C=C2\Oc3cc(O)cc(O)c3C2=O)cc1 | 115% | 102% |
| 0.94 | 1.22 | O=C1/C(=C/c2ccc(O)cc2)Oc2ccc(O)cc21 |  |  |
| 1.18 | 1.32 | O=C1/C(=C/c2ccc(Cl)cc2)Oc2ccc(O)cc21 |  |  |
|  | 2.28 | O=C1/C(=C/c2ccccc2)Oc2ccc(O)cc21 |  |  |
